# Test: Toxicity liver stage against HepG2, at 10uM
# Type: cell-based
# Parameters: test concentration 10 uM, cell line HepG2-A16-CD81EGFP
# Conditions: human, HepG2-A16-CD81EGFP cells; read-out: INHIBITION
# Summary of the method: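 Uninfected HepG2-A16-CD81EGFP cells, 3 × 10^3 per well, 1536-well, plated on prespotted compound at 10 μM final, parasite-free screening media added to match infected plates; puromycin 10 μM positive, DMSO 0.5% negative; run in parallel with 48 h PbLuc assay at 37 °C, 5% CO2; viability by CellTiter-Glo luminescence, normalized to controls.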
row,Structure (SMILES),cytotoxicity at 10 µM
1,COCC(=O)N[C@H]1C[C@@H](Cc2cc(CN3CCCCC3)on2)C1(C)C,-8.12%
2,CCOc1cc(N2CCN(C(=O)c3ccc(OC)cc3)CC2)nc(C)n1,-10.2%
3,Cc1ccc(S(=O)(=O)NCC(O)c2ccoc2)s1 (stereo unspecified),-8.18%
4,CCn1c2c(ccc1=O)CC(N)CC2 (stereo unspecified),-1.72%
5,O=C(NCC1CC1)C1CCC2(CCNCC2)C1 (stereo unspecified),1.91%
6,CC[C@@H]1N(CC2CCC2)CCC[C@]12CCC(=O)N2Cc1ccncc1,7.12%
7,CO[C@@H]1CCN(c2ncccn2)[C@H]1Cc1ccccc1,-0.651%
8,O=C1CC(c2ccsc2)c2sc(C(=O)O)c(-c3ccc(F)cc3)c2N1 (stereo unspecified),4.4%
9,COc1ccc(-n2ncc(C(=O)NCC3COC(C)(C)O3)c2N)cc1 (stereo unspecified),3.97%
10,O=C(CCn1cc(Cl)cn1)Nc1ccc2c(c1)OCCO2,-2.18%
11,Cn1nc(C(=O)N2CCOCC2)cc1C(=O)Nc1ccc(Cl)cc1Cl,-7.41%
12,Cc1cc(-c2ccc(=O)n(C3CCN(S(C)(=O)=O)CC3)n2)c(C)o1,3.62%
13,O=C(O)[C@@H]1CCN(C(=O)c2ccccn2)[C@@H]1c1ccc(F)cc1,4.16%
14,CC(C)N1CCC(c2n[nH]cc2S(C)(=O)=O)CC1,-7.22%
15,CC(=O)N1CCN(C(=O)C2CCN(c3cccnn3)C2)CC1 (stereo unspecified),-17.6%
16,CCC(CC)C(=O)N1CCN(Cc2cc(-c3ccncc3)nn2C)CC1,-27.9%
17,COc1cccc(C(C)N2CCN(S(=O)(=O)CCCF)CC2)c1 (stereo unspecified),2.5%
18,CC(C)CNC(=O)Nc1cccc(OCC#N)c1,-0.353%
19,CN(CC(=O)Nc1nc2c(s1)CCC2)C(=O)c1cccs1,-10.3%
20,CCn1nc(C)c(CNC(=O)NCC(C)(O)c2ccc(C)o2)c1C (stereo unspecified),10.5%
21,COc1c(C)cnc(CNC(=O)c2cnc3onc(C)c3c2)c1C,26.3%

row,Structure (SMILES),cytotoxicity at 10 µM
1,c1ccc(NCc2cccc(OCCN3CCOCC3)c2)nc1,0.174%
2,O=C(NCc1ccccc1CN1CCCC1=O)Nc1nncs1,-2.82%
3,CCc1noc(C)c1C(=O)Nc1cnn(CC(=O)NC2CCCC2)c1,-3.08%
4,O=C(NCc1cccc(F)c1)NC1CCCN(c2ncccn2)C1 (stereo unspecified),-0.7%
5,CCOc1ncccc1NC(=O)c1cc(C)sc1C,-6.81%
6,CC(C)CC(=O)N1CCCC1c1ccsc1 (stereo unspecified),2.96%
7,Cc1cc(N2CCOCC2)ccc1NC(C)c1nc(C(C)C)no1 (stereo unspecified),-12.3%
8,CC(C)c1nc2c(n1C)CCN(CCS(=O)(=O)c1ccccc1)C2,5.11%
9,Cc1cc(NCC(=O)NCC(F)(F)F)nc(-c2ccncc2)n1,6.45%
10,Cc1c(Cl)cccc1S(=O)(=O)NCc1cnc(N(C)C)n1C,-6.31%
11,NC(=O)CN(Cc1ccc(Br)cc1)C(=O)c1cccnc1,9.49%
12,Cc1cccc(NC(=O)N(CCC(F)(F)F)C[C@H](O)CO)c1,4.3%
13,COc1ccccc1CN(Cc1nc(CC(C)C)no1)C1CC1,4.93%
14,CC(O)CN1CCN(C(=O)CCOc2ccccc2F)CC1 (stereo unspecified),3.66%
15,Cc1ccc(C(=O)NCCS(C)(=O)=O)c(=O)[nH]1,-9.32%
16,CC(=O)Nc1c(C)cnn1Cc1cc(F)ccc1F,25.3%
17,O=C(NCc1ccccc1CN1CCC(O)CC1)Nc1ccncc1,-13.1%
18,Cc1cc(CN(C)C(=O)C2CCCN(C(=O)c3cccs3)C2)no1 (stereo unspecified),-17%
19,COCCN1C(=O)CC(N2CCN(c3ccc(OC)cc3)CC2)C1=O (stereo unspecified),-12.6%
20,O=C(O)c1cc(-c2cncnc2)cc(S(=O)(=O)N2CCCCCC2)c1,5.38%
21,CCC(=O)N1CCCC(c2nc(-c3cccnn3)no2)C1 (stereo unspecified),-6.45%

row,Structure (SMILES),cytotoxicity at 10 µM
1,CN(C)S(=O)(=O)NCc1cccnc1Oc1ccc(F)c(F)c1,3.05%
2,CCn1c(CN(C)C)nnc1C1CCN(Cc2ccc(Cl)cc2F)CC1,-2.53%
3,Cc1ccc(N2CCC(C(=O)O)(n3ccc(C(C)C)n3)CC2)nn1,-3.64%
4,COc1ccnc(N2CCC3(CC2)[C@H](O)C[C@@H]3OCCN(C)C)n1,1.03%
5,Cc1c(NC(=O)N(C)CCCc2cnn(C)c2)cnn1C,-1.23%
6,NC(=O)N1CCCC(c2nc(-c3cccnn3)no2)C1 (stereo unspecified),-1.31%
7,CCC[C@H]1CN(C(=O)CCn2ccccc2=O)C[C@@H]1NS(C)(=O)=O,5.35%
8,CC(C)S(=O)(=O)N1CCCC(c2cccc(C(=O)O)c2)C1 (stereo unspecified),-2.18%
9,Cc1ccc(C2(CN(C)Cc3snnc3C)CCNCC2)nc1,-0.355%
10,Cc1nc(-c2c(-c3ccccc3)ncn2[C@H]2C[C@@H](C(=O)O)N(C)C2)co1,0.024%
11,CNCCN1C(=O)CC[C@H]2CN(c3ncc(F)cn3)CC[C@H]21,1.68%
12,O=C(O)c1cc2n(n1)CCCN(C(=O)CCc1c[nH]c3ccccc13)C2,3.77%
13,COCCN1CCCC2(CCN(c3cc(C)c(C#N)c(C)n3)C2)C1=O (stereo unspecified),2.7%
14,CCCn1cc(-c2cc(C(=O)N(C)C)c3cccc(C)c3n2)cn1,5.11%
15,CN(Cc1cnc(N)nc1)CC1CCCN(CCc2ccc(Cl)cc2)C1 (stereo unspecified),-0.849%
16,Cc1cc(C)c2nc(CN[C@H]3CCCNC3)cc(O)c2c1,4.09%
17,CCS(=O)(=O)N1CCN(c2cc(-n3cnc(C)c3C)nc(C)n2)CC1,0.599%
18,Cc1nc(N2CCCCC2)ncc1C(=O)N1CC(C)(C)[C@@](C)(O)C1,1.41%
19,COc1cccc(CN2CCC(c3nccn3C(C)C)CC2)c1,-8.37%
20,Cc1cc(C)c(C(=O)N2CCOCC2c2c(C)n[nH]c2C)o1 (stereo unspecified),-4.01%
21,O=C(NCC1CCOC1)Nc1ccc(Oc2cccc(F)c2)nc1 (stereo unspecified),-5.01%

row,Structure (SMILES),cytotoxicity at 10 µM
1,Cc1ccc(-c2cc(C(=O)NCCN3CCCS3(=O)=O)[nH]n2)cc1,-7.57%
2,O=S(=O)(CCN1CCCCC1Cn1cncn1)c1ccccc1 (stereo unspecified),10.4%
3,CCc1n[nH]c(C2CN(C(=O)c3cnn(CC)c3)CCO2)n1 (stereo unspecified),-2.87%
4,Cc1nc(CN(C)C2CCN(CCc3ccc4c(c3)CCO4)C2)no1 (stereo unspecified),-12%
5,CN(Cc1coc(-c2ccccc2)n1)CC1CCCN1c1cccnn1 (stereo unspecified),-10.4%
6,CCc1nc(CN2CCCN(C(=O)c3occc3C)CC2)cs1,-21.9%
7,O=C(NCCn1nc2ccccn2c1=O)c1cc(-c2ccccc2)[nH]n1,-28.5%
8,Cc1cn2nc(N3CCCC3Cn3cncn3)sc2n1 (stereo unspecified),-18.3%
9,O=C(CCSc1ccccc1)NS(=O)(=O)c1ccc2c(c1)OCCO2,-5.69%
10,CC(=O)N1CCN(C(=O)CCCc2nc(C(C)C)no2)CC1,-9.34%
11,COc1ccc(OCCN(C)C(=O)NC(C)c2nncn2C)cc1 (stereo unspecified),1.08%
12,Cn1cncc1C(=O)N1CCOC2(COCCN(CC3CC3)C2)C1 (stereo unspecified),9.17%
13,CCN1CC2(CC1=O)CN(Cc1ccccn1)CCN(C(C)=O)C2 (stereo unspecified),-1.07%
14,COCC1CN(Cc2ccc(C)o2)Cc2nnn(CC3CC3)c21 (stereo unspecified),-9.96%
15,O=C(NCC1CC1)c1n[nH]c2c1CNCC2,4.14%
16,c1ccc(CN2CCN3C[C@H](Oc4cncnc4)C[C@H]3C2)nc1,-99.8%
17,CNC(=O)[C@@H](C1CCCCC1)N1CCC[C@H]1C(=O)N(C)CCN(C)C,-0.39%
18,Cc1ccc(CN2CC[C@@H](NS(C)(=O)=O)[C@@H]2Cc2ccncc2)o1,-3.18%

# Reference: ChEMBL document CHEMBL4513216, “Probing the Open Global Health Chemical Diversity Library for Multistage-Active Starting Points for Next-Generation Antimalarials” (ACS Infect Dis, 2020)
